Reference: article PMC8602434 (Drugs in R&D, 2021)

Assay: Healthy volunteers, multiple-dose arm, sc once daily for 7 days
Assay type: in vivo
Settings: human
In short: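 Double-blind, placebo-controlled abdominal sc dosing once daily for 7 days: 1.0 or 3.0 mg, cohorts of 10 (8 active, 2 placebo). Serial blood on Day 1 (predose to 24 h), peak/trough on Days 2–6, Day 7 (predose to 16 h), then to 48 h after last dose. Validated bioanalytical method. Noncompartmental: Day 7 values as steady state, AUCτ, accumulation ratio. AEs recorded.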

[1] = 1.0 mg sc once daily, Day 7, geometric mean, n=5
[2] = 1.0 mg sc once daily, Day 7, median, n=5
[3] = 1.0 mg sc once daily, Day 7, median, n=8
[4] = 3.0 mg sc once daily, Day 1, geometric mean, n=7
[5] = 3.0 mg sc once daily, Day 1, geometric mean, n=8
[6] = 3.0 mg sc once daily, Day 1, median, n=7
[7] = 3.0 mg sc once daily, Day 1, median, n=8
[8] = 3.0 mg sc once daily, Day 7, geometric mean, n=8
[9] = 3.0 mg sc once daily, Day 7, mean (SD), n=8
[10] = 3.0 mg sc once daily, Day 7, median, n=6
[11] = 3.0 mg sc once daily, Day 7, median, n=8

With `CCCC[C@H](NC(C)=O)C(=O)N[C@H]1CCC(=O)NC[C@@H](C(=O)N[C@@H](Cc2c[nH]c3ccccc23)C(N)=O)NC(=O)[C@H](CCCNC(=N)N)NC(=O)[C@@H](Cc2ccccc2)NC(=O)[C@H](Cc2c[nH]cn2)NC1=O` [PL8177] the t½ (1.0 mg sc once daily, Day 1, geometric mean, n=6) was 4.1 h, the CL/F (1.0 mg sc once daily, Day 1, median, n=6) was 20.2 L/h and the “AI (accumulation index)” value [1] was 1.1. The t½ [1] was 6.7 h, the AUCτ (1.0 mg sc once daily, Day 7, geometric mean, n=8) was 51.2 ng·h/mL and the “AI (accumulation index)” value (1.0 mg sc once daily, Day 7, mean (SD), n=5) was 1.1 (0.1). The AUCτ (1.0 mg sc once daily, Day 7, mean (SD), n=8) was 52.9 (15.0) ng·h/mL, the “AI (accumulation index)” value [2] was 1.1 and the “AUC∞” value [2] was 51.8 ng·h/mL. For the same compound, the Vd/Fss [2] was 174 L, the AUCτ [3] was 48.3 ng·h/mL and the tmax [3] was 0.5 h. The “AUC∞” value [4] was 169.0 ng·h/mL, the “AUC∞/dose” value [4] was 56.5 ng·h/mL/mg and the Cmax [5] was 53.7 ng/mL. For the same compound, the Cmax/dose [5] was 17.9 ng/mL/mg, the “AUC∞/dose” value (3.0 mg sc once daily, Day 1, mean (SD), n=7) was 57.2 (10.2) ng·h/mL/mg and the Cmax/dose (3.0 mg sc once daily, Day 1, mean (SD), n=8) was 18.1 (3.2) ng/mL/mg. For the same compound, the “AUC∞” value [6] was 159.0 ng·h/mL, the “AUC∞/dose” value [6] was 53.0 ng·h/mL/mg and the CL/F [6] was 18.9 L/h. For the same compound, the t½ [6] was 9.6 h, the “AUC0–t” value [7] was 145.0 ng·h/mL and the Cmax [7] was 50.0 ng/mL. For the same compound, the “AI (accumulation index)” value (3.0 mg sc once daily, Day 7, geometric mean, n=6) was 1.4, the AUCτ [8] was 174.0 ng·h/mL and the AUCτ/dose [8] was 58.1 ng·h/mL/mg. For the same compound, the Cmax/dose [8] was 19.1 ng/mL/mg, the “AI (accumulation index)” value (3.0 mg sc once daily, Day 7, mean (SD), n=6) was 1.4 (0.2) and the AUCτ [9] was 177.0 (36.0) ng·h/mL. For the same compound, the AUCτ/dose [9] was 59.1 (12.0) ng·h/mL/mg, the Cmax/dose [9] was 19.5 (4.52) ng/mL/mg and the “AI (accumulation index)” value [10] was 1.3. For the same compound, the “AUC∞” value [10] was 200.0 ng·h/mL, the AUCτ [11] was 171.0 ng·h/mL and the AUCτ/dose [11] was 57.1 ng·h/mL/mg. The “AEs leading to study discontinuation, serious AEs, or severe AEs” value (multiple-dose arm) was “no reports”, the “Dose linearity for AUC∞ and Cmax” value (multiple-dose arm) was “inconclusive” and the “Intact drug excreted in the urine” value (multiple-dose arm) was no more than 1%. For the same compound, the “Most commonly reported AEs” value (multiple-dose arm) was “injection-site pain, erythema, and induration” and the “Time after dosing at which Cmax was generally reached (tmax)” value (multiple-dose arm) was 0.25 to 0.75 h.
